Reference: ChEMBL document CHEMBL1154693, “Discovery of trans-4-[1-[[2,5-Dichloro-4-(1-methyl-3-indolylcarboxamido)phenyl]acetyl]-(4S)-methoxy-(2S)-pyrrolidinylmethoxy]cyclohexanecarboxylic acid: an orally active, selective very late antigen-4 antagonist” (J Med Chem, 2009)

Key:
[1] = Drug level in BALB/c mouse serum at 10 mg/kg, po after 15 mins; format: ADME, organism-based; design: dose 10 mg/kg, route oral; details: read-out: Drug uptake
Method in brief: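 Serum (final 0.01-10%) assayed in the VLA-4/VCAM-1 binding assay, and concentration estimated from a calibration curve of compound spiked into untreated mouse serum.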

[2] = biological target: T1, Integrin alpha-4/beta-1 (Homo sapiens, UniProt P05556+P13612); test: Inhibition of europium labeled human VCAM1/Fc chimera binding to human VLA-4 alpha-4-beta-1 expressed in Chinese hamster 4B4 cells by fluorimetric assay; format: cell-based
[3] = biological target: T1, Integrin alpha-4/beta-1; test: Inhibition of europium labeled human VCAM1/Fc chimera binding to human VLA-4 alpha-4-beta-1 expressed in Chinese hamster 4B4 cells in presence of 3% HSA by fluorimetric assay; format: cell-based
Method in brief: (§1)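 CHO-K1 4B4 cells transfected with human α4 and β1, plated at 3 × 10⁵ cells/mL and cultured 2 days, washed with HEPES pH 7.5 buffer containing Ca, Mg, Mn. Compound plus Eu-labeled human VCAM-1/Fc (final 1 nM), with or without human serum albumin, 60 min at room temperature; washed, Eu time-resolved fluorescence read; duplicates.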

[4] = Volume of distribution at steady state in Sprague-Dawley rat at 1 mg/kg, iv; format: ADME, organism-based; design: dose 1 mg/kg, route intravenous; details: in vivo, read-out: Vdss
Method in brief: (§2)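 Male Sprague-Dawley rats (7 weeks), fasted 18 h, four per group. 1 mg/kg oral in 0.5% MC or iv in saline, each with 3 equiv NaOH. Plasma drawn at 0.08 (iv) or 0.25 (po), 0.5, 1, 2 and 6 h; LC/MS/MS quantitation, noncompartmental parameters.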

[5] = Clearance in Sprague-Dawley rat at 1 mg/kg, iv; format: ADME, organism-based; design: dose 1 mg/kg, route intravenous; details: in vivo; method in brief: as §2
[6] = Half life in Sprague-Dawley rat at 1 mg/kg, iv; format: ADME, organism-based; design: dose 1 mg/kg, route intravenous; details: in vivo; method in brief: as §2
[7] = test system: Mus musculus; test: Antiinflammatory activity in Ascaris suum antigen-induced BALB/c AnNCrj mouse asthma model assessed as inhibition of eosinophil infiltration in BAL fluid at 5 mg.kg, po bid administered 15 mins before and 8, 24 and 32 hrs after antigen challenge measured 48 hrs after antigen challenge; format: functional
Method in brief: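 Female BALB/c AnNCrj mice given cyclophosphamide 150 mg/kg po (day 0), sensitized ip with Ascaris suum extract plus alum on days 2 and 14, challenged intratracheally day 22. Compound in 0.5% MC/0.03% Tween 80 po 15 min before and 8, 24, 32 h after challenge; BAL at 48 h, eosinophils from total count times Wright-stained differential.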

[8] = biological target: T1, Integrin alpha-4/beta-1; test: Inhibition of europium labeled human VCAM1/Fc chimera binding to human VLA-4 alpha-4-beta-1 expressed in Chinese hamster 4B4 cells at 1.7 uM in presence of 3% HSA by fluorimetric assay; format: cell-based; method in brief: as §1
[9] = in vivo; details: rat, plasma
[10] = Oral bioavailability in rat; details: in vivo
[11] = biological target: T1, Integrin alpha-4/beta-1; test: Inhibition of europium labeled human VCAM1/Fc chimera binding to human VLA-4 alpha-4-beta-1 expressed in Chinese hamster 4B4 cells at 2 uM in presence of 3% HSA by fluorimetric assay; format: cell-based; method in brief: as §1
[12] = biological target: T1, Integrin alpha-4/beta-1; test: Inhibition of europium labeled human VCAM1/Fc chimera binding to human VLA-4 alpha-4-beta-1 expressed in Chinese hamster 4B4 cells at 2 uM by fluorimetric assay; format: cell-based; method in brief: as §1
[13] = test system: Mus musculus; test: Toxicity in BALB/c AnNCrj mouse assessed as induction of cholestatic liver injury at 25 mg/kg, po for 2 days; format: organism-based; design: dose 25 mg/kg, route oral; details: in vivo, 48 h
Method in brief: (§3)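 Mice dosed iv at 50 mg/kg or orally at 25 or 200 (mg/kg)/day for 2 days, then assessed for liver injury.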

[14] = test system: Mus musculus; test: Toxicity in BALB/c AnNCrj mouse assessed as induction of cholestatic liver injury at 50 mg/kg, iv for 2 days; format: organism-based; design: dose 50 mg/kg, route intravenous; details: in vivo, 48 h; method in brief: as §3
[15] = biological target: T1, Integrin alpha-4/beta-1; test: Inhibition of europium labeled human VCAM1/Fc chimera binding to human VLA-4 alpha-4-beta-1 expressed in Chinese hamster 4B4 cells at 1.8 uM in presence of 3% HSA by fluorimetric assay; format: cell-based; method in brief: as §1
[16] = biological target: T1, Integrin alpha-4/beta-1; test: Inhibition of europium labeled human VCAM1/Fc chimera binding to human VLA-4 alpha-4-beta-1 expressed in Chinese hamster 4B4 cells at 1.7 uM by fluorimetric assay; format: cell-based; method in brief: as §1

T1 sequence (P05556 whole entry): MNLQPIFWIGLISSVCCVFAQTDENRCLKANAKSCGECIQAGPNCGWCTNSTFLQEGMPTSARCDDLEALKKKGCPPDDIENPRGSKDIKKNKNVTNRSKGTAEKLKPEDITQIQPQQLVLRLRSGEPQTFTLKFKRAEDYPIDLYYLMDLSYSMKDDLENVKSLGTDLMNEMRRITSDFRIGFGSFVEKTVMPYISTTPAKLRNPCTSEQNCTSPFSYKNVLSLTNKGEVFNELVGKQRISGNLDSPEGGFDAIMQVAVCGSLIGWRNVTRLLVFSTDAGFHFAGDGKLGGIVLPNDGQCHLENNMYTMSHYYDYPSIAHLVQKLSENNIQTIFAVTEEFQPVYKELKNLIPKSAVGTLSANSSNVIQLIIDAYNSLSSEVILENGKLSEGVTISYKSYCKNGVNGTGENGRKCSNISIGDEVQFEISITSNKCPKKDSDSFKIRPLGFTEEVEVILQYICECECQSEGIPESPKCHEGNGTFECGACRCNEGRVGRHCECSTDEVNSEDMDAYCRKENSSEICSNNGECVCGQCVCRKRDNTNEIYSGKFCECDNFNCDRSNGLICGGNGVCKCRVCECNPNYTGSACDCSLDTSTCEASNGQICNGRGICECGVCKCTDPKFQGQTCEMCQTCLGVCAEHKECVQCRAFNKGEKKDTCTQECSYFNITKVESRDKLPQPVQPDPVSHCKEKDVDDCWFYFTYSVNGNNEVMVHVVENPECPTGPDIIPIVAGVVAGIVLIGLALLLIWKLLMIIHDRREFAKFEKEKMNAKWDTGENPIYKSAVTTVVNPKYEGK
T1 sequence (P13612 whole entry): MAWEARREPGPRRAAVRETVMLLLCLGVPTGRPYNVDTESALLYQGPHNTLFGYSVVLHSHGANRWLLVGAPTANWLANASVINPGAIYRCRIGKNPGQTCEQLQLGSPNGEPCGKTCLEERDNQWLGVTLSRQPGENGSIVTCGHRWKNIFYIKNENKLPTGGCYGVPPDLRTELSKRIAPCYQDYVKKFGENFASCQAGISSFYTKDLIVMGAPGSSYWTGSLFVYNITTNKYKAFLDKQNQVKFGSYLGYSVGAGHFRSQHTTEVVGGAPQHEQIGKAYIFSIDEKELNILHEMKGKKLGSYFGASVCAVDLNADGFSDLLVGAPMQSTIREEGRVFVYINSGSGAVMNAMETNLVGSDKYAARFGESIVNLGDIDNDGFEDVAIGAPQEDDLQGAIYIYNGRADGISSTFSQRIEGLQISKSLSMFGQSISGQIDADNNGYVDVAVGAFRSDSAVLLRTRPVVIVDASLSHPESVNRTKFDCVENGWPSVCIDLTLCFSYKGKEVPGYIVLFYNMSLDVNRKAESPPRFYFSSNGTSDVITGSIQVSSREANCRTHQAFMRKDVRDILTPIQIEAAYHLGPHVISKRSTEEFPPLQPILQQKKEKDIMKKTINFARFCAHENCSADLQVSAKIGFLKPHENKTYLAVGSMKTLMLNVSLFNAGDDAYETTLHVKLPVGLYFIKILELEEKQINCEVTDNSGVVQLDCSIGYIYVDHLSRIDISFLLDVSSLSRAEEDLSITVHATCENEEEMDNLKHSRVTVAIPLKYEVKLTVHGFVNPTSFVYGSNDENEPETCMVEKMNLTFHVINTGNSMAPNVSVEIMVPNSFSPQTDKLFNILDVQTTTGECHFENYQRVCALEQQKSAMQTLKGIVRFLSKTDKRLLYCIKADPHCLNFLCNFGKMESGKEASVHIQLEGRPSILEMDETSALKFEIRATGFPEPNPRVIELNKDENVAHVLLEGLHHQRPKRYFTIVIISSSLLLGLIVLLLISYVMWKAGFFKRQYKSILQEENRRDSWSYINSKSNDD

SMILES | concentration at 0.25 h [1] [ng/mL] | IC50 [2] [nM] | IC50 [3] [nM] | further results
Cn1cc(C(=O)Nc2cc(Cl)c(CC(=O)N3C[C@@H](F)C[C@H]3CO[C@H]3CC[C@H](C(=O)O)CC3)cc2Cl)c2ccccc21 | 1880 | 5.5 | 241 | –
O=C(Cc1ccc(Nc2nc3cc(F)ccc3o2)c(Cl)c1)N1C[C@@H](F)C[C@H]1CO[C@H]1CC[C@H](C(=O)O)CC1 | 358 | 7.3 | 223 | –
O=C(Nc1ccc(CC(=O)N2C[C@@H](F)C[C@H]2CO[C@H]2CC[C@H](C(=O)O)CC2)cc1Cl)c1c[nH]c2ccccc12 | 193 | 0.53 | 3.9 | Vd [4]: 0.668 L/kg; clearance [5]: 61.1 mL/min/kg; half-life [6]: 12 min
Cn1cc(C(=O)Nc2ccc(CC(=O)N3C[C@@H](F)C[C@H]3CO[C@H]3CC[C@H](C(=O)O)CC3)cc2Cl)c2ccccc21 | 5160 | 2.6 | 92 | inhibition (INH) [7]: 13%; Vd [4]: 0.139 L/kg; clearance [5]: 5 mL/min/kg; half-life [6]: 42 min
Cc1cccc2oc(Nc3ccc(CC(=O)N4C[C@@H](F)C[C@H]4CO[C@H]4CC[C@H](C(=O)O)CC4)cc3Cl)nc12 | – | 12 | 290 | –
O=C(Nc1cc(F)c(CC(=O)N2C[C@@H](F)C[C@H]2CO[C@H]2CC[C@H](C(=O)O)CC2)cc1Cl)c1n[nH]c2ccccc12 | 848 | 8.5 | 108 | –
CCn1cc(C(=O)Nc2ccc(CC(=O)N3C[C@@H](F)C[C@H]3CO[C@H]3CC[C@H](C(=O)O)CC3)cc2Cl)c2ccccc21 | – | 204 | – | inhibition [8]: 21%
O=C(Nc1ccc(CC(=O)N2C[C@@H](F)C[C@H]2CO[C@H]2CC[C@H](C(=O)O)CC2)cc1Cl)c1nccc2ccccc12 | – | 14 | 418 | –
Cn1cc(C(=O)Nc2cc(F)c(CC(=O)N3CCC[C@H]3CO[C@H]3CC[C@H](C(=O)O)CC3)cc2Cl)c2ccccc21 | – | 12 | 370 | –
O=C(Nc1ccc(CC(=O)N2C[C@@H](F)C[C@H]2CO[C@H]2CC[C@H](C(=O)O)CC2)cc1Cl)c1nsc2ccccc12 | 2150 | 2.7 | 196 | –
Cn1cc(C(=O)Nc2cc(F)c(CC(=O)N3C[C@@H](O)C[C@H]3CO[C@H]3CC[C@H](C(=O)O)CC3)cc2Cl)c2ccccc21 | 452 | 6.4 | 45 | –
Cc1ccccc1NC(=O)Nc1ccc(CC(=O)N2C[C@@H](F)C[C@H]2COc2ccc(C(=O)O)cc2)cc1Cl | – | – | – | clearance [9]: 31.5 mL/min/kg; bioavailability [10]: 11%
Cn1cc(C(=O)Nc2cc(Cl)c(CC(=O)N3C[C@@H](O)C[C@H]3CO[C@H]3CC[C@H](C(=O)O)CC3)cc2Cl)c2ccccc21 | 93 | 7.8 | 70 | –
Cc1ccccc1Cc1nc2ccc(CC(=O)N3C[C@@H](F)C[C@H]3CO[C@H]3CC[C@H](C(=O)O)CC3)cc2o1 | – | – | – | inhibition [11]: 7%; inhibition [12]: 33%
Cc1ccccc1Nc1nc2ccc(CC(=O)N3C[C@@H](F)C[C@H]3CO[C@H]3CC[C@H](C(=O)O)CC3)c(F)c2o1 | 363 | 3 | 70 | –
O=C(Nc1cc(F)c(CC(=O)N2C[C@@H](F)C[C@H]2CO[C@H]2CC[C@H](C(=O)O)CC2)cc1Cl)c1noc2ccccc12 | – | 128 | – | inhibition [8]: 19%
Cc1ccc(F)cc1Nc1nc2ccc(CC(=O)N3C[C@@H](F)C[C@H]3CO[C@H]3CC[C@H](C(=O)O)CC3)c(F)c2o1 | 912 | 2.8 | 439 | –
O=C(Nc1ccc(CC(=O)N2C[C@@H](F)C[C@H]2CO[C@H]2CC[C@H](C(=O)O)CC2)cc1Cl)N1CCc2ccccc21 | 1100 | 1.9 | 83 | –
Cc1ccc(F)cc1Nc1nc2ccc(CC(=O)N3C[C@@H](F)C[C@H]3CO[C@H]3CC[C@H](C(=O)O)CC3)cc2o1 | 448 | 4.4 | 131 | –
O=C(Cc1ccc(Nc2nc3ccc(F)cc3o2)c(Cl)c1)N1C[C@@H](F)C[C@H]1CO[C@H]1CC[C@H](C(=O)O)CC1 | – | 20 | 630 | –
Cn1cc(C(=O)Nc2cc(F)c(CC(=O)N3C[C@@H](F)C[C@H]3CO[C@H]3CC[C@H](C(=O)O)CC3)cc2Cl)c2ccccc21 | 11400 | 5 | 284 | Activity [13]: Toxic; inhibition (INH) [7]: 57%; Activity [14]: Toxic; Vd [4]: 0.153 L/kg; clearance [5]: 2.6 mL/min/kg; half-life [6]: 54 min
O=C(Nc1cc(F)c(CC(=O)N2C[C@@H](F)C[C@H]2CO[C@H]2CC[C@H](C(=O)O)CC2)cc1Cl)c1nsc2ccccc12 | 307 | 7.5 | 176 | –
O=C(Cc1ccc(Nc2nc3ccccc3o2)c(Cl)c1)N1C[C@@H](F)C[C@H]1CO[C@H]1CC[C@H](C(=O)O)CC1 | 508 | 5.9 | 138 | –
O=C(Nc1cc(F)c(CC(=O)N2C[C@@H](F)C[C@H]2CO[C@H]2CC[C@H](C(=O)O)CC2)cc1Cl)N1CCc2ccccc21 | 2960 | 2.7 | 171 | –
Cc1cc(F)ccc1Nc1nc2ccc(CC(=O)N3C[C@@H](F)C[C@H]3CO[C@H]3CC[C@H](C(=O)O)CC3)c(F)c2o1 | – | 12 | 1680 | –
CO[C@H]1C[C@@H](CO[C@H]2CC[C@H](C(=O)O)CC2)N(C(=O)Cc2cc(Cl)c(NC(=O)c3cn(C)c4ccccc34)cc2F)C1 | 9400 | 2.9 | 36 | inhibition (INH) [7]: 30%
O=C(Nc1cc(F)c(CC(=O)N2C[C@@H](F)C[C@H]2CO[C@H]2CC[C@H](C(=O)O)CC2)cc1Cl)c1nccc2ccccc12 | – | 32 | 1670 | –
Cc1c(F)cccc1Nc1nc2ccc(CC(=O)N3C[C@@H](F)C[C@H]3CO[C@H]3CC[C@H](C(=O)O)CC3)c(F)c2o1 | – | 47 | – | inhibition [15]: 13%
CC(C)n1cc(C(=O)Nc2ccc(CC(=O)N3C[C@@H](F)C[C@H]3CO[C@H]3CC[C@H](C(=O)O)CC3)cc2Cl)c2ccccc21 | – | – | – | inhibition [8]: 8%; inhibition [16]: 41%
O=C(Cc1ccc(Nc2nc3cccc(F)c3o2)c(Cl)c1)N1C[C@@H](F)C[C@H]1CO[C@H]1CC[C@H](C(=O)O)CC1 | – | 40 | 1030 | –
